The array DNA melting data of Ke et al. (doi:10.1101/2024.01.08.574731)

Tests used:
[1] = melting temperature; fluorescence melt of hairpins on a sequencing array, two-state fit, raised by 9.35 °C to match UV melts; settings: sodium 0.088 M
How it was run: (§1)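 On a sequenced MiSeq flow cell, library hairpins with annealed Cy3 and quencher oligos were imaged for Cy3 fluorescence in 2.5 °C steps up to 60 °C, in 50 mM Na-HEPES pH 8.0, 25 mM NaCl. Normalisation used pre-quench Cy3 and control constructs. Bootstrapped two-state fits gave melting temperature and folding enthalpy, combined by inverse variance across four replicates and with fitted temperatures raised by 9.35 °C to match UV melts.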

[2] = folding enthalpy; higher = less favourable; fluorescence melt of hairpins on a sequencing array, two-state fit; settings: sodium 0.088 M
How it was run: as §1

GGTCAAGGAAACCTGACC (((((.(....).)))))
Tm [1]: 46.5 °C | folding enthalpy [2]: -30.5 kcal/mol

GCCCTCGAAAGAGTCGGC ((((((....)))..)))
Tm [1]: 40.9 °C | folding enthalpy [2]: -24.1 kcal/mol

GTCCCCGAAAGGGGCGAC ((((((....)))..)))
Tm [1]: 65.8 °C | folding enthalpy [2]: -14 kcal/mol

GGATGCGGAAACGCGTCC (((.(((....))).)))
Tm [1]: 61.8 °C | folding enthalpy [2]: -47.5 kcal/mol

GGAATTGGAAACAGTTCC ((((.((....)).))))
Tm [1]: 42.9 °C | folding enthalpy [2]: -27.3 kcal/mol

GGGCGAGGAAACCCACCC (((.(.(....).).)))
Tm [1]: 30.9 °C | folding enthalpy [2]: -16.4 kcal/mol

GATCCACCATTGGATC ((((((....))))))
Tm [1]: 49.4 °C | folding enthalpy [2]: -31.5 kcal/mol

GGGATGGAAACATCCC ((((((....))))))
Tm [1]: 60.7 °C | folding enthalpy [2]: -41.4 kcal/mol

GTGCCTGGAAACAAGCAC ((((.((....)).))))
Tm [1]: 42.7 °C | folding enthalpy [2]: -24.6 kcal/mol

GCTAACTCGAAAGAGAGC (((..(((....))))))
Tm [1]: 32 °C | folding enthalpy [2]: -16.5 kcal/mol

GCGCCGCGAAAGCAACGC (((..((....))..)))
Tm [1]: 51.1 °C | folding enthalpy [2]: -18.1 kcal/mol

GCATGGCGAAAGCTCTGC (((..((....))..)))
Tm [1]: 43.2 °C | folding enthalpy [2]: -18 kcal/mol

GTGTCCGGAAACGGATAC ((.((((....)))).))
Tm [1]: 53.3 °C | folding enthalpy [2]: -38.6 kcal/mol

GCCGGGCGAAAGCAAGGC (((..((....))..)))
Tm [1]: 68.5 °C | folding enthalpy [2]: -34 kcal/mol

GTTGGGCCGAAAGGCAAC (((..(((....))))))
Tm [1]: 45.4 °C | folding enthalpy [2]: -15.3 kcal/mol

GATCGAGTATCGATC ((((((...))))))
Tm [1]: 59.6 °C | folding enthalpy [2]: -40.9 kcal/mol

GATCGTTGGGACGATC ((((((....))))))
Tm [1]: 59 °C | folding enthalpy [2]: -36.7 kcal/mol

CATATGAAAATATG (((((....)))))
Tm [1]: 32.2 °C | folding enthalpy [2]: -11.8 kcal/mol

GATCTGGTGCAGATC ((((((...))))))
Tm [1]: 49.5 °C | folding enthalpy [2]: -31.1 kcal/mol

GCGACACCTCGC ((((....))))
Tm [1]: 51.3 °C | folding enthalpy [2]: -29.5 kcal/mol

GATCTAAAGCTAGATC ((((((....))))))
Tm [1]: 35.4 °C | folding enthalpy [2]: -18.3 kcal/mol

GCTTTGCGAAAGCCGAGC (((..((....))..)))
Tm [1]: 41.9 °C | folding enthalpy [2]: -16 kcal/mol

GGGATCTCGAAAGAGCCC (((..(((....))))))
Tm [1]: 51.2 °C | folding enthalpy [2]: -27.9 kcal/mol

GACACCGGAAACGACGTC (((..((....))..)))
Tm [1]: 29.4 °C | folding enthalpy [2]: -21.9 kcal/mol

GTCTGCGGAAACGTAGAC ((((.((....)).))))
Tm [1]: 53.2 °C | folding enthalpy [2]: -37.8 kcal/mol

GTGTGCGGAAACACACAC (((((.(....).)))))
Tm [1]: 51.8 °C | folding enthalpy [2]: -36.2 kcal/mol

GGCCACGGAAACGCAGCC (((..((....))..)))
Tm [1]: 39.5 °C | folding enthalpy [2]: -20.5 kcal/mol

GCCTCTGGAAACAGAGAC (.(((((....))))).)
Tm [1]: 40.1 °C | folding enthalpy [2]: -18.7 kcal/mol

GCAACTGGAAACAATTGC ((((.((....)).))))
Tm [1]: 34.5 °C | folding enthalpy [2]: -32.8 kcal/mol

GCATGTCGAAAGACGTGC (((.(((....))).)))
Tm [1]: 65.6 °C | folding enthalpy [2]: -36.8 kcal/mol

GATCAAGACCTTGATC ((((((....))))))
Tm [1]: 50.1 °C | folding enthalpy [2]: -40.2 kcal/mol

GAGTTACGAAAGTACTC (((.(((....))))))
Tm [1]: 43.2 °C | folding enthalpy [2]: -25.4 kcal/mol

GTGGATGGAAACATTCAC (((.(((....))).)))
Tm [1]: 46.6 °C | folding enthalpy [2]: -45.5 kcal/mol

GATCTACCATTAGATC ((((((....))))))
Tm [1]: 37.9 °C | folding enthalpy [2]: -33.2 kcal/mol

GTCCGACGAAAGTCCGAC (((.(((....))).)))
Tm [1]: 44 °C | folding enthalpy [2]: -27.5 kcal/mol

GATCTAAGGGTAGATC ((((((....))))))
Tm [1]: 35.3 °C | folding enthalpy [2]: -25.1 kcal/mol

GCCGCCACGAAAGTGGGC (((..(((....))))))
Tm [1]: 54.6 °C | folding enthalpy [2]: -8.39 kcal/mol

GACTTAGGAAACTGAGTC ((((.((....)).))))
Tm [1]: 41.2 °C | folding enthalpy [2]: -36.1 kcal/mol
